Experimental data: paper PMC3648642 (Journal of medicinal chemistry, 2013)

Key:
[1] = molecular target: T1, TSPO (Rattus norvegicus, UniProt P16257); experiment: Radioligand displacement of 3H-PK 11195 in C6 glioma cell lysate; assay type: binding; conditions: for decrease in affinity with respect to parent compound: R2 hydrogen replaced with methyl
[2] = molecular target: TSPO; conditions: high-affinity TSPO ligand for comparison; cited from earlier work
[3] = within the first 12 minutes post-administration; cited from earlier work
[4] = tested on: C6 glioma; assay type: in vivo, Wistar rats
Method in brief: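 C6 glioma-bearing Wistar rats were given the 18F-labelled test compound (radiochemical purity >99%) and imaged by 90-minute dynamic microPET. Time-activity curves were drawn for tumor, normal brain and plasma across eight representative studies. Plasma radiometabolites were analysed by radio-HPLC at 2, 12, 30, 60 and 90 min. Brains were processed post mortem for staining and immunohistochemistry.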

[5] = Radio-HPLC of radiometabolites in plasma during PET scanning; assay type: in vivo, rat; conditions: 2, 12, 30, 60, 90 min
[6] = molecular target: T1, TSPO; experiment: Biodistribution and specific binding; assay type: in vivo, rats
Method in brief: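 Normal rats received an infusion of the 18F-labelled test compound (radiochemical purity >99%, specific activity >4203 Ci/mmol). Tissues were harvested 60 minutes after infusion, and their radioactivity was counted. Values are expressed as percentage of injected dose per gram of tissue (%ID/g).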

[7] = bolus of non-radioactive 6b (10 mg/kg) at 30 minutes, 60-minute assay

CCN(CC)C(=O)Cc1c(-c2ccc(OC)cc2)nn2c(C)c(C)c(C)nc12 [Compound 5d]
decrease in affinity with respect to parent compound [1]: approximately 10 fold

CCc1cc(CC)n2nc(-c3ccc(OCCF)cc3)c(CC(=O)N(CC)CC)c2n1 [Compound 6b, 2-(5,7-diethyl-2-(4-(2-fluoroethoxy)phenyl)pyrazolo[1,5-a]pyrimidin-3-yl)-N,N-diethylacetamide]
enhancement in affinity compared to 6a (DPA-714) ([1]; TSPO affinity): 36 fold

CCN(CC)C(=O)Cc1c(-c2ccc(OCCF)cc2)nn2c(C)c(C)c(C)nc12 [Compound 6d]
decrease in affinity with respect to parent compound [1]: approximately 10 fold

COc1ccccc1CN(C(C)=O)c1cnccc1Oc1ccccc1 [PBR28, N-(2-methoxybenzyl)-N-(4-phenoxypyridin-3-yl)acetamide]
Ki [2]: 4 nM

CCN(CC)C(=O)Cc1c(-c2ccc(OCC[18F])cc2)nn2c(C)cc(C)nc12 [^18F-6a, N,N-diethyl-2-(2-(4-(2-[^18F]fluoroethoxy)phenyl)-5,7-dimethylpyrazolo[1,5-a]pyrimidin-3-yl)acetamide]
metabolism in plasma [3]: up to 30%

CCc1cc(CC)n2nc(-c3ccc(OCC[18F])cc3)c(CC(=O)N(CC)CC)c2n1 [^18F-6b, 2-(5,7-diethyl-2-(4-(2-[^18F]fluoroethoxy)phenyl)pyrazolo[1,5-a]pyrimidin-3-yl)-N,N-diethylacetamide]
tracer uptake in brain (tumor vs normal brain) ([4]; dynamic PET, 90-minute acquisition): majority of tracer uptake in the brain was localized to the tumor
clearance from plasma ([4]; time-activity curve, 90-minute dynamic acquisition): quickly cleared from the plasma
radioactive species detected in plasma [5]: the only radioactive species detected in plasma at all time points
accumulation in brain, testes, skull, and skeletal muscle ([6]; 60 minutes after infusion): Very minor accumulation
accumulation in spleen, heart, kidney, and lung ([6]; 60 minutes after infusion): elevated accumulation
uptake in liver, colon, small bowel, and stomach ([6]; 60 minutes after infusion): Moderate uptake
radioactivity in whole blood or urine ([6]; 60 minutes post-administration): very little radio-activity
activity in muscle or liver with displacement [6, 7]: essentially unchanged with displacement
activity in spleen, heart, kidney, and lung with displacement [6, 7]: reduced to background levels
activity in urine with displacement [6, 7]: elevated with displacement
